≈ marks a conversion by molar mass, not a printed value. Calls of active or inactive are those of the source. No cut-off for these calls is given here.
Columns and labels:
[1] = system: Trypanosoma cruzi; test: Effect on endogenous 24-ethyl-5,7,22-cholesta-trien-3beta-ol level in Trypanosoma cruzi epimastigotes at 20 uM; format: functional
Outline: (§1)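 EP stock epimastigotes grown 120 h in LIT medium with 10% newborn calf serum at 28 °C, with or without compound at the stated concentration. Total lipids were extracted, and free sterols were separated from polar lipids by silicic acid column chromatography. Sterols were quantified by capillary gas-liquid chromatography and mass spectrometry and reported as mass percent of free sterols.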

[2] = system: Trypanosoma cruzi; test: Effect on exogenous cholesterol level in Trypanosoma cruzi epimastigotes at 20 uM; format: functional; outline: as §1
[3] = system: Trypanosoma cruzi; test: Effect on endogenous 24-ethyl-5,7-cholesta-dien-3beta-ol level in Trypanosoma cruzi epimastigotes at 20 uM; format: functional; outline: as §1
[4] = system: Trypanosoma cruzi; test: Effect on endogenous Ergosta-5,7-24(24')-trien-3beta-ol level in Trypanosoma cruzi epimastigotes at 20 uM; format: functional; outline: as §1
[5] = molecular target: T1, Hexokinase (Trypanosoma cruzi, UniProt Q8ST54); test: Inhibition of glycosomal Trypanosoma cruzi hexokinase in presence of D-glucose, 1 mM ATP and 3 mM MgCl2
T1 sequence (Q8ST54 whole entry): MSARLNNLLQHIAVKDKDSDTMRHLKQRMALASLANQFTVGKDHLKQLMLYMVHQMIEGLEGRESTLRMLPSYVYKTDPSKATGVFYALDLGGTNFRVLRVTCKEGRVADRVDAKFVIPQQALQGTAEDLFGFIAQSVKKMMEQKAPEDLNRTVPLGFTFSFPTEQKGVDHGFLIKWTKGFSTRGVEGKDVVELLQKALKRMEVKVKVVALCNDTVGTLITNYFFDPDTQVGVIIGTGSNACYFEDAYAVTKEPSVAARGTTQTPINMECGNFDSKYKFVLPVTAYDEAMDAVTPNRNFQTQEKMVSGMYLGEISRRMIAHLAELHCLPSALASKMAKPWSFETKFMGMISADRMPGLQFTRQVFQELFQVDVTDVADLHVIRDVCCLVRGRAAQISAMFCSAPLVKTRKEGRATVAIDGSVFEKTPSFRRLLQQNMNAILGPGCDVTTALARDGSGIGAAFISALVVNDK
Outline: (§2)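 Purified intact glycosomes from exponential-phase epimastigotes (latency typically >95%) were permeabilized with digitonin 25 µg mg-1 protein for 1 min, pelleted and resuspended in buffer A (sucrose 225 mM, KCl 20 mM, KH2PO4 10 mM, EDTA 5 mM, Tris-HCl 20 mM, MgCl2 1 mM, pH 7.2). Hexokinase was assayed by coupled NADP+ reduction at 340 nm. Against ATP: 2 mM D-glucose, 3 mM MgCl2. Against glucose: 1 mM ATP, 3 mM MgCl2. Kii and Kis were fitted.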

[6] = system: Trypanosoma cruzi; test: Growth inhibition of Trypanosoma cruzi epimastigotes; format: functional, organism-based
Outline: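 EP epimastigotes grown in LIT medium with 10% newborn calf serum at 28 °C, 120 rpm. Compound added from 100-fold stocks at 1-2 × 10^7 cells ml-1. Densities counted by particle counter and hemocytometer. Percent growth factor based on 96 h growth relative to untreated cells; IC50 from non-linear fit; MIC also reported. Triplicates.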

[7] = molecular target: T1, Hexokinase; test: Inhibition of glycosomal Trypanosoma cruzi hexokinase in presence of ATP, 2 mM D-glucose and 3 mM MgCl2 by competitive inhibition assay; outline: as §2
[8] = system: Trypanosoma cruzi; test: Effect on glucose consumption in digitonin permeablized Trypanosoma cruzi; format: functional, organism-based
Outline: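 Resuspended with PEP 6 mM, ADP 6 mM, NaHCO3 7 mM and L-malate 1 mM. Preincubated 60 min at 28 °C with varying compound concentrations before 3 mM D-glucose was added. Medium glucose was assayed enzymatically every 15 min; IC50 determined.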

[9] = molecular target: T1, Hexokinase; test: Inhibition of glycosomal Trypanosoma cruzi hexokinase in presence of D-glucose, 1 mM ATP and 3 mM MgCl2 by competitive inhibition assay; outline: as §2
[10] = system: Trypanosoma cruzi; test: Effect on endogenous Ergosta-7-24(24')-dien-3beta-ol level in Trypanosoma cruzi epimastigotes at 20 uM; format: functional; outline: as §1
[11] = system: Trypanosoma cruzi; test: Effect on endogenous 24-methyl-5,7,22-cholesta-trien-3beta-ol level in Trypanosoma cruzi epimastigotes at 20 uM; format: functional; outline: as §1
[12] = system: Trypanosoma cruzi; test: Effect on endogenous Ergosta-5,7-dien-3beta-ol level in Trypanosoma cruzi epimastigotes at 20 uM; format: functional; outline: as §1
[13] = molecular target: T1, Hexokinase; test: Inhibition of Trypanosoma cruzi hexokinase in presence of D-glucose, 1 mM ATP and 3 mM MgCl2 by competitive inhibition assay
Outline: (§3)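 Homogeneous hexokinase purified from exponential-phase epimastigotes. Activity measured spectrophotometrically by coupling to glucose-6-phosphate dehydrogenase and following NADP+ reduction at 340 nm; rates taken from the initial linear slope. Against ATP: 2 mM D-glucose, 3 mM MgCl2. Against D-glucose: 1 mM ATP, 3 mM MgCl2. Substrate and inhibitor were varied, and Kii and Kis were obtained from fitting plus secondary plots.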

[14] = system: Trypanosoma cruzi; test: Inhibition of glucose consumption in Trypanosoma cruzi epimastigotes after 120 hrs; format: functional, organism-based
Outline: (§4)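 Epimastigotes cultured in LIT medium at 28 °C with agitation, with or without 15 µM compound. Cell proliferation, medium glucose and ammonium (enzymatic assays) and medium pH were followed over time. Triplicates.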

[15] = system: Trypanosoma cruzi; test: Reduction in proliferation of Trypanosoma cruzi epimastigotes at 15 uM; format: functional, organism-based; outline: as §4
[16] = molecular target: T1, Hexokinase; test: Inhibition of Trypanosoma cruzi hexokinase in presence of ATP, 2 mM D-glucose and 3 mM MgCl2 by mixed inhibition assay
[17] = molecular target: T1, Hexokinase; test: Inhibition of Trypanosoma cruzi hexokinase in presence of ATP, 2 mM D-glucose and 3 mM MgCl2; outline: as §3
[18] = system: Trypanosoma cruzi; test: Effect on exogenous cholesterol level in Trypanosoma cruzi epimastigotes at 100 uM; format: functional; outline: as §1
[19] = system: Trypanosoma cruzi; test: Effect on endogenous 24-ethyl-5,7-cholesta-dien-3beta-ol level in Trypanosoma cruzi epimastigotes at 50 uM; format: functional; outline: as §1
[20] = molecular target: T1, Hexokinase; test: Inhibition of glycosomal Trypanosoma cruzi hexokinase in presence of ATP, 2 mM D-glucose and 3 mM MgCl2; outline: as §2
[21] = molecular target: T1, Hexokinase; test: Inhibition of Trypanosoma cruzi hexokinase in presence of D-glucose, 1 mM ATP and 3 mM MgCl2
Outline: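 Hexokinase purified to homogeneity from exponential-phase T. cruzi epimastigotes. Activity was coupled to glucose-6-phosphate dehydrogenase and read as NADP+ reduction at 340 nm, with initial velocity taken from the slope, linear for at least 5 min. D-glucose was varied at fixed inhibitor levels with 1 mM ATP and 3 mM MgCl2. Kii and Kis came from fitting to a mixed-inhibition equation (intercept/slope secondary plots).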

[22] = system: Trypanosoma cruzi; test: Effect on exogenous cholesterol level in Trypanosoma cruzi epimastigotes at 50 uM; format: functional; outline: as §1
[23] = system: Trypanosoma cruzi; test: Effect on endogenous 24-ethyl-5,7,22-cholesta-trien-3beta-ol level in Trypanosoma cruzi epimastigotes at 50 uM; format: functional; outline: as §1
[24] = system: Trypanosoma cruzi; test: Effect on endogenous 24-ethyl-5,7-cholesta-dien-3beta-ol level in Trypanosoma cruzi epimastigotes at 100 uM; format: functional; outline: as §1
[25] = system: Trypanosoma cruzi; test: Inhibition of glucose consumption in Trypanosoma cruzi epimastigotes after 96 hrs; format: functional, organism-based; outline: as §4

O=P(O)(O)C(Nc1cccc(Br)c1)P(=O)(O)O
Activity [1]: 18.3% | Activity [2]: 21.3% | Activity [3]: 3.4% | Activity [4]: 6% | Ki [5]: 10.6 µM | IC50 [6]: 7 µM | MIC [6]: 20 µM (≈ 6.92 µg/mL) | Ki [7]: 2.6 µM | IC50 [8]: 1.2 µM | Ki [9]: 2.9 µM | Activity [10]: 2% | Activity [11]: 31% | Activity [12]: 18% | Ki [13]: 0.4 µM | Activity [14]: Active | Activity [15]: Active | Ki [16]: 0.6 µM | Ki [17]: 1.2 µM

O=P(O)(O)C(O)(Cc1ccncc1)P(=O)(O)O
Activity [18]: 93.3% | Activity [19]: 14.5% | Ki [5]: 43.9 µM | Ki [20]: 10.5 µM | Ki [21]: 6 µM | IC50 [6]: 40.6 µM | MIC [6]: 200 µM (≈ 56.6 µg/mL) | Activity [22]: 70.9% | Activity [23]: 14.6% | Ki [7]: 11.4 µM | IC50 [8]: 10.3 µM | Ki [9]: 3.4 µM | Activity [24]: 6.7% | Ki [13]: 3.3 µM | Ki [16]: 2.8 µM | Ki [17]: 4.3 µM

CCn1c2ccccc2c2cc(NC(P(=O)(O)O)P(=O)(O)O)ccc21
Activity [1]: 19.3% | Activity [2]: 18.8% | Activity [3]: 8.4% | Activity [4]: 3.8% | Ki [5]: 4.3 µM | Ki [20]: 1.7 µM | IC50 [6]: 6.4 µM | MIC [6]: 20 µM (≈ 7.69 µg/mL) | Ki [7]: 1.2 µM | IC50 [8]: 0.62 µM | Ki [9]: 2.4 µM | Activity [11]: 23.4% | Activity [12]: 26.3% | Ki [13]: 0.5 µM | Activity [15]: Active | Ki [16]: 1.7 µM | Activity [25]: Active | Ki [17]: 2.8 µM
